Test results: ChEMBL document CHEMBL4689842, “EUbOPEN Chemogenomics Library wave 1” (2021)

Tested on: U2OS
Test: Multiplex assay against U2OS
Format: toxicity, cell-based
Details: human
How it was run: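 Tubulin, mitochondrial-mass and membrane-permeability phenotypes are per cents of healthy-nucleus cells. Cells were gated by CellPathfinder machine learning into Hoechst high-intensity objects or normal cells, normal cells into healthy, pyknosed or fragmented nuclei, and pyknosed cells into mitotic or apoptotic. Before that, live cells stained at seeding with Hoechst33342, BioTracker Green Microtubule Cytoskeleton Dye, MitoTracker Red and Annexin V Alexa Fluor 680 were imaged on a CQ1 microscope at 37°C and 5% CO2 after compound addition.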

[1] = 12 h, 1 µM, compound concentration 1 uM, replicate 1
[2] = 12 h, 1 µM, compound concentration 1 uM, replicate 2
[3] = 12 h, 10 µM, compound concentration 10 uM, replicate 1
[4] = 12 h, 10 µM, compound concentration 10 uM, replicate 2
[5] = 24 h, 1 µM, compound concentration 1 uM, replicate 1
[6] = 24 h, 1 µM, compound concentration 1 uM, replicate 2
[7] = 24 h, 10 µM, compound concentration 10 uM, replicate 1
[8] = 24 h, 10 µM, compound concentration 10 uM, replicate 2

## CNC(=O)c1ccc(Nc2nc(OC3CCCC3)c3c(-c4ccc5nc(C)oc5c4)c[nH]c3n2)c(OC)c1
[1]
  Population Apoptotic (%): 36%
  Population Fragmented Nuclei (%): 10%
  Population Healthy Nuclei (%): 64%
  Population Hoechst High Intensity Objects (%): 2%
  Population Membrane Permeable-Phenotype (%): 58%
  Population Mitochondria Different-Phenotype (%): 45%
  Population Mitotic Cells (%): 63%
  Population Normal (%): 97%
  Population Pyknosed Nuclei (%): 25%
[2]
  Population Apoptotic (%): 30%
  Population Fragmented Nuclei (%): 14%
  Population Healthy Nuclei (%): 72%
  Population Hoechst High Intensity Objects (%): 6%
  Population Membrane Permeable-Phenotype (%): 63%
  Population Mitochondria Different-Phenotype (%): 40%
  Population Mitotic Cells (%): 70%
  Population Normal (%): 93%
  Population Pyknosed Nuclei (%): 13%
  Population Tubulin-Different-Phenotype (%): 100%
[3]
  Population Apoptotic (%): 30%
  Population Fragmented Nuclei (%): 1%
  Population Healthy Nuclei (%): 87%
  Population Hoechst High Intensity Objects (%): 1%
  Population Membrane Permeable-Phenotype (%): 62%
  Population Mitochondria Different-Phenotype (%): 18%
  Population Mitotic Cells (%): 70%
  Population Normal (%): 98%
  Population Pyknosed Nuclei (%): 11%
  Population Tubulin-Different-Phenotype (%): 90%
[4]
  Population Apoptotic (%): 25%
  Population Fragmented Nuclei (%): 22%
  Population Healthy Nuclei (%): 72%
  Population Hoechst High Intensity Objects (%): 22%
  Population Membrane Permeable-Phenotype (%): 54%
  Population Mitochondria Different-Phenotype (%): 26%
  Population Mitotic Cells (%): 75%
  Population Normal (%): 77%
  Population Pyknosed Nuclei (%): 4%
  Population Tubulin-Different-Phenotype (%): 65%
[5]
  Population Apoptotic (%): 89%
  Population Fragmented Nuclei (%): 12%
  Population Healthy Nuclei (%): 8%
  Population Hoechst High Intensity Objects (%): 5%
  Population Membrane Permeable-Phenotype (%): 92%
  Population Mitochondria Different-Phenotype (%): 84%
  Population Mitotic Cells (%): 10%
  Population Normal (%): 94%
  Population Pyknosed Nuclei (%): 79%
  Population Tubulin-Different-Phenotype (%): 100%
[6]
  Population Apoptotic (%): 60%
  Population Fragmented Nuclei (%): 25%
  Population Healthy Nuclei (%): 48%
  Population Hoechst High Intensity Objects (%): 11%
  Population Membrane Permeable-Phenotype (%): 65%
  Population Mitochondria Different-Phenotype (%): 73%
  Population Mitotic Cells (%): 40%
  Population Normal (%): 88%
  Population Pyknosed Nuclei (%): 25%
[7]
  Population Apoptotic (%): 43%
  Population Fragmented Nuclei (%): 6%
  Population Healthy Nuclei (%): 73%
  Population Hoechst High Intensity Objects (%): 1%
  Population Membrane Permeable-Phenotype (%): 43%
  Population Mitochondria Different-Phenotype (%): 18%
  Population Mitotic Cells (%): 56%
  Population Normal (%): 98%
  Population Pyknosed Nuclei (%): 20%
  Population Tubulin-Different-Phenotype (%): 71%
[8]
  Population Apoptotic (%): 62%
  Population Fragmented Nuclei (%): 23%
  Population Healthy Nuclei (%): 67%
  Population Hoechst High Intensity Objects (%): 14%
  Population Membrane Permeable-Phenotype (%): 30%
  Population Mitochondria Different-Phenotype (%): 28%
  Population Mitotic Cells (%): 37%
  Population Normal (%): 85%
  Population Pyknosed Nuclei (%): 8%
  Population Tubulin-Different-Phenotype (%): 55%
